Measurements gathered from unrelated publications.
Each line is one published result; the experiments were not run side by side.
Organism: Mycolicibacterium smegmatis
Read-out: microbial growth

For `ON=C1C2CC3CC(C2)CC1C3`, the IC50 was greater than 500 µM (48 h).
`COCCOc1ccc(-c2c[nH]c(N)n2)cc1` has an MIC of greater than 200 µM (ATCC700084 MC^2155; 48 h).
With `O=C(N[C@H](CO)[C@H](O)c1ccc([N+](=O)[O-])cc1)C(Cl)Cl` the MIC90 was 125 µg/mL (ATCC14468).
The MIC of `NNC(=O)c1ccncc1` is reported as 5 µg/mL (resazurin; MC^2155; 24 h).
`Cc1nc2sc3ccccc3n2c1C(=O)N1CCN(Cc2cn(-c3ccc([N+](=O)[O-])cc3)nn2)CC1` has an IC50 of greater than 128 µM (72 h).
`CCCCCc1ccc(-c2c[nH]c(N)n2)cc1` has an MIC of 200 µM (ATCC700084 MC^2155; 48 h).
`Cc1ccc(-n2cc(CN3CCN(C(=O)c4c(C)nc5sc6ccccc6n45)CC3)nn2)cc1C` gave an IC50 of 5.7 µM (72 h).
`CC(C)=CCC/C(C)=C/CNCCNC1C2CC3CC(C2)CC1C3` (stereo not drawn) gave an IC50 of 2.5 µM (48 h).
`Cc1cc(N)c2ccccc2[n+]1CCCCCCCCCC[n+]1c(C)cc(N)c2ccccc21` has an inhibition zone of 18 mm (disc diffusion; 50 µg/disc).
With `Cc1nc2sc3ccccc3n2c1C(=O)N1CCN(Cc2cn(-c3cccc(Cl)c3)nn2)CC1` the IC50 was 52.7 µM (72 h).
`O=C(O)CCCCCC1NC(=O)CS1` (racemic) has an MIC90 of 10 µM (MC^2155).
`CCCc1ccc(-c2c[nH]c(N)n2)cc1` gave an MIC of 200 µM (ATCC700084 MC^2155; 48 h).
